From ChEMBL document CHEMBL4138242, “Synthesis and antibacterial evaluation of novel cationic chalcone derivatives possessing broad spectrum antibacterial activity” (Eur J Med Chem, 2018)
The source made the active and inactive calls. The calls are words filed in the database; no cut-off is given here.

What was measured:
Escherichia coli [1] = experiment: Antibacterial activity against drug-resistant NDM1 producing Escherichia coli clinical isolate CF-13-61 after 16 to 20 hrs by broth microdilution method; type: functional
How it was run: (§1)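 CLSI broth microdilution in Mueller-Hinton broth. A 4-6 h culture was diluted to about 10⁶ CFU/mL and mixed 1:1 with compound dilutions prepared at 256 to 0.5 µg/mL from aqueous stocks. Plates were incubated at 37 °C for 16-20 h and read visually for MIC. Each concentration was run in duplicate, and the experiment was repeated at least twice. Vancomycin and meropenem were comparators.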

Staphylococcus aureus [2] = experiment: Antibacterial activity against methicillin-resistant Staphylococcus aureus clinical isolate 1207007 after 16 to 20 hrs by broth microdilution method; type: functional; how it was run: as §1
Klebsiella pneumoniae [3] = experiment: Antibacterial activity against drug-resistant carbapenemase producing Klebsiella pneumoniae clinical isolate KP-14-45 after 16 to 20 hrs by broth microdilution method; type: functional; how it was run: as §1
Salmonella enterica = experiment: Antibacterial activity against Salmonella enterica ATCC 13076 after 16 to 20 hrs by broth microdilution method; type: functional
How it was run: (§2)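 Broth microdilution per CLSI. Bacteria grown 4-6 h (about 10⁸ CFU/mL), then diluted to about 10⁶ CFU/mL. Medium: Mueller-Hinton broth, except Luria-Bertani broth for E. coli. Compounds in sterile water, twofold series 256-0.5 µg/mL, mixed 1:1 with inoculum, 37 °C for 16-20 h. MIC is the lowest concentration without visible growth. Duplicate wells; experiment repeated at least twice.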

Escherichia coli [4] = experiment: Antibacterial activity against drug-resistant NDM1 producing Escherichia coli clinical isolate CF-15-61 after 16 to 20 hrs by broth microdilution method; type: functional; how it was run: as §1
Klebsiella pneumoniae [5] = experiment: Antibacterial activity against drug-resistant carbapenemase producing Klebsiella pneumoniae clinical isolate KP-14-3 after 16 to 20 hrs by broth microdilution method; type: functional; how it was run: as §1
Enterococcus faecalis = experiment: Antibacterial activity against Enterococcus faecalis ATCC 29212 after 16 to 20 hrs by broth microdilution method; type: functional; how it was run: as §2
Staphylococcus aureus [6] = experiment: Antibacterial activity against methicillin-resistant Staphylococcus aureus clinical isolate 1-may after 16 to 20 hrs by broth microdilution method; type: functional; how it was run: as §1
[7] = Hemolytic activity in sheep RBC after 1 hr; type: ADME, cell-based, Ovis aries, Erythrocyte; conditions: sheep red blood cells (erythrocytes)
How it was run: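 Sheep red blood cells (150 µL suspension) mixed with 50 µL of compound dilutions (5120-10 µg/mL), 1 h at 37 °C, then centrifuged. Supernatant read at 540 nm. Percent hemolysis calculated relative to RBC-only control (0%) and 0.1% Triton X-100 (100%).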

Staphylococcus aureus [8] = experiment: Antibacterial activity against methicillin-resistant Staphylococcus aureus clinical isolate 20130911034sau after 16 to 20 hrs by broth microdilution method; type: functional; how it was run: as §1
Escherichia coli [9] = experiment: Antibacterial activity against drug-resistant NDM1 producing Escherichia coli clinical isolate KP-13-58 after 16 to 20 hrs by broth microdilution method; type: functional; how it was run: as §1
Escherichia coli [10] = experiment: Antibacterial activity against drug-resistant NDM1 producing Escherichia coli clinical isolate EC-14-54 after 16 to 20 hrs by broth microdilution method; type: functional; how it was run: as §1
Escherichia coli [11] = experiment: Induction of inner membrane permeabilization in Escherichia coli ATCC 25922 at 10 to 20 ug/ml measured every 2 mins for 12 mins by propidium iodide staining-based fluorescence assay; type: functional, organism-based
How it was run: (§3)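 Mid-log cells (~10⁸ CFU/mL) were suspended in PBS (S. aureus) or HEPES/glucose/KCl (E. coli). They were preincubated with propidium iodide for 30 min (S. aureus) or 40 min (E. coli), and baseline fluorescence was read for 8 min. Compound was added to 20 µg/mL final, and fluorescence (ex 535/em 617 nm) was read every 2 min for 12 min.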

Staphylococcus aureus [12] = experiment: Antibacterial activity against Staphylococcus aureus ATCC 29213 after 16 to 20 hrs by broth microdilution method; type: functional; how it was run: as §2
Escherichia coli [13] = experiment: Antibacterial activity against Escherichia coli ATCC 25922 after 16 to 20 hrs by broth microdilution method; type: functional; how it was run: as §2
Escherichia coli [14] = experiment: Induction of cytoplasmic membrane depolarization in Escherichia coli ATCC 25922 at 10 to 20 ug/ml measured every 2 mins for 12 mins by DiSC35 dye-based fluorescence assay; type: functional, organism-based
How it was run: (§4)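 Mid-log cells (~10⁸ CFU/mL) were suspended in PBS (S. aureus) or HEPES/glucose/KCl with EDTA (E. coli). They were preloaded with DiSC3(5) for 30 min (S. aureus) or 40 min (E. coli), and baseline fluorescence was read for 8 min. Compound was added to 20 µg/mL final, and fluorescence (ex 622/em 670 nm) was read every 2 min for 12 min. Water served as control.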

Staphylococcus aureus [15] = experiment: Antibacterial activity against methicillin-resistant Staphylococcus aureus clinical isolate 0831010 after 16 to 20 hrs by broth microdilution method; type: functional; how it was run: as §1
Escherichia coli [16] = experiment: Antibacterial activity against drug-resistant NDM1 producing Escherichia coli clinical isolate EA-14-61 after 16 to 20 hrs by broth microdilution method; type: functional; how it was run: as §1
Escherichia coli [17] = experiment: Antibacterial activity against drug-resistant NDM1 producing Escherichia coli clinical isolate EC-13-49 after 16 to 20 hrs by broth microdilution method; type: functional; how it was run: as §1
Klebsiella pneumoniae [18] = experiment: Antibacterial activity against drug-resistant carbapenemase producing Klebsiella pneumoniae clinical isolate KP-13-45 after 16 to 20 hrs by broth microdilution method; type: functional; how it was run: as §1
Klebsiella pneumoniae [19] = experiment: Antibacterial activity against drug-resistant carbapenemase producing Klebsiella pneumoniae clinical isolate KP-14-1 after 16 to 20 hrs by broth microdilution method; type: functional; how it was run: as §1
Klebsiella pneumoniae [20] = experiment: Antibacterial activity against drug-resistant carbapenemase producing Klebsiella pneumoniae clinical isolate KP-14-18 after 16 to 20 hrs by broth microdilution method; type: functional; how it was run: as §1
Staphylococcus aureus [21] = experiment: Antibacterial activity against methicillin-resistant Staphylococcus aureus clinical isolate 1208143 after 16 to 20 hrs by broth microdilution method; type: functional; how it was run: as §1
Klebsiella pneumoniae [22] = experiment: Antibacterial activity against drug-resistant carbapenemase producing Klebsiella pneumoniae clinical isolate KP-14-5 after 16 to 20 hrs by broth microdilution method; type: functional; how it was run: as §1
Escherichia coli [23] = experiment: Antibacterial activity against drug-resistant NDM1 producing Escherichia coli clinical isolate Ecl-14-56 after 16 to 20 hrs by broth microdilution method; type: functional; how it was run: as §1
Staphylococcus aureus [24] = experiment: Antibacterial activity against methicillin-resistant Staphylococcus aureus clinical isolate 0906202 after 16 to 20 hrs by broth microdilution method; type: functional; how it was run: as §1
Escherichia coli [25] = experiment: Antibacterial activity against drug-resistant NDM1 producing Escherichia coli clinical isolate Ecl-14-58 after 16 to 20 hrs by broth microdilution method; type: functional; how it was run: as §1
Klebsiella pneumoniae [26] = experiment: Antibacterial activity against drug-resistant carbapenemase producing Klebsiella pneumoniae clinical isolate KP-14-4 after 16 to 20 hrs by broth microdilution method; type: functional; how it was run: as §1
Escherichia coli [27] = experiment: Antibacterial activity against drug-resistant NDM1 producing Escherichia coli clinical isolate Ecl-14-59 after 16 to 20 hrs by broth microdilution method; type: functional; how it was run: as §1
Staphylococcus aureus [28] = experiment: Induction of cytoplasmic membrane depolarization in Staphylococcus aureus ATCC 29213 at 10 to 20 ug/ml measured every 2 mins for 12 mins by DiSC35 dye-based fluorescence assay; type: functional, organism-based; how it was run: as §4
Staphylococcus aureus [29] = experiment: Antibacterial activity against methicillin-resistant Staphylococcus aureus clinical isolate 20131012632sau after 16 to 20 hrs by broth microdilution method; type: functional; how it was run: as §1
Escherichia coli [30] = experiment: Antibacterial activity against drug-resistant NDM1 producing Escherichia coli clinical isolate Ecl-13-62 after 16 to 20 hrs by broth microdilution method; type: functional; how it was run: as §1
Klebsiella pneumoniae [31] = experiment: Antibacterial activity against drug-resistant carbapenemase producing Klebsiella pneumoniae clinical isolate KP-13-54 after 16 to 20 hrs by broth microdilution method; type: functional; how it was run: as §1
Klebsiella pneumoniae [32] = experiment: Antibacterial activity against drug-resistant carbapenemase producing Klebsiella pneumoniae clinical isolate KP-14-8 after 16 to 20 hrs by broth microdilution method; type: functional; how it was run: as §1
Escherichia coli [33] = experiment: Antibacterial activity against drug-resistant NDM1 producing Escherichia coli clinical isolate 1460 after 16 to 20 hrs by broth microdilution method; type: functional; how it was run: as §1
Klebsiella pneumoniae [34] = experiment: Antibacterial activity against drug-resistant carbapenemase producing Klebsiella pneumoniae clinical isolate KP-14-2 after 16 to 20 hrs by broth microdilution method; type: functional; how it was run: as §1
Klebsiella pneumoniae [35] = experiment: Antibacterial activity against drug-resistant carbapenemase producing Klebsiella pneumoniae clinical isolate EC-13-23 after 16 to 20 hrs by broth microdilution method; type: functional; how it was run: as §1
Staphylococcus aureus [36] = experiment: Antibacterial activity against methicillin-resistant Staphylococcus aureus clinical isolate 1104060 after 16 to 20 hrs by broth microdilution method; type: functional; how it was run: as §1
Staphylococcus aureus [37] = experiment: Antibacterial activity against methicillin-resistant Staphylococcus aureus clinical isolate 1105183 cono7 after 16 to 20 hrs by broth microdilution method; type: functional; how it was run: as §1
Staphylococcus aureus [38] = experiment: Induction of inner membrane permeabilization in Staphylococcus aureus ATCC 29213 at 10 to 20 ug/ml measured every 2 mins for 12 mins by propidium iodide staining-based fluorescence assay; type: functional, organism-based; how it was run: as §3
Klebsiella pneumoniae [39] = experiment: Antibacterial activity against drug-resistant carbapenemase producing Klebsiella pneumoniae clinical isolate KP-13-55 after 16 to 20 hrs by broth microdilution method; type: functional; how it was run: as §1
Escherichia coli [40] = experiment: Antibacterial activity against drug-resistant NDM1 producing Escherichia coli clinical isolate SM-15-84 after 16 to 20 hrs by broth microdilution method; type: functional; how it was run: as §1

Compound CCCCCCCC[N+](C)(C)CC(=O)Nc1ccc(C(=O)/C=C/c2ccc(Cl)cc2)cc1.[Cl-] has an MIC (Escherichia coli [1]) of 8 µg/mL, an MIC (Staphylococcus aureus [2]) of 0.5 µg/mL and an MIC (Klebsiella pneumoniae [3]) of 8 µg/mL. The MIC (Salmonella enterica) was 8 µg/mL, the MIC (Escherichia coli [4]) was 8 µg/mL and the MIC (Klebsiella pneumoniae [5]) was 8 µg/mL. For the same compound, the MIC (Enterococcus faecalis) was 2 µg/mL, the MIC (Staphylococcus aureus [6]) was 2 µg/mL and the HC50 at 1 h [7] was over 500 µg/mL. It also gave an MIC (Staphylococcus aureus [8]) of 0.5 µg/mL, an MIC (Escherichia coli [9]) of 4 µg/mL and an MIC (Escherichia coli [10]) of 16 µg/mL. For the same compound, the Activity (Escherichia coli [11]) was “Active”, the MIC (Staphylococcus aureus [12]) was 2 µg/mL and the MIC (Escherichia coli [13]) was 4 µg/mL. The Activity (Escherichia coli [14]) was “Active”, the MIC (Staphylococcus aureus [15]) was 1 µg/mL and the MIC (Escherichia coli [16]) was 4 µg/mL. It also gave an MIC (Escherichia coli [17]) of 16 µg/mL, an MIC (Klebsiella pneumoniae [18]) of 8 µg/mL and an MIC (Klebsiella pneumoniae [19]) of 16 µg/mL. For the same compound, the MIC (Klebsiella pneumoniae [20]) was 16 µg/mL, the MIC (Staphylococcus aureus [21]) was 2 µg/mL and the MIC (Klebsiella pneumoniae [22]) was 8 µg/mL. It also gave an MIC (Escherichia coli [23]) of 4 µg/mL, an MIC (Staphylococcus aureus [24]) of 1 µg/mL and an MIC (Escherichia coli [25]) of 4 µg/mL. For the same compound, the MIC (Klebsiella pneumoniae [26]) was 8 µg/mL, the MIC (Escherichia coli [27]) was 8 µg/mL and the Activity (Staphylococcus aureus [28]) was “Active”. For the same compound, the MIC (Staphylococcus aureus [29]) was 2 µg/mL, the MIC (Escherichia coli [30]) was 8 µg/mL and the MIC (Klebsiella pneumoniae [31]) was 8 µg/mL. The MIC (Klebsiella pneumoniae [32]) was 8 µg/mL, the MIC (Escherichia coli [33]) was 8 µg/mL and the MIC (Klebsiella pneumoniae [34]) was 16 µg/mL. The MIC (Klebsiella pneumoniae [35]) was 8 µg/mL, the MIC (Staphylococcus aureus [36]) was 4 µg/mL and the MIC (Staphylococcus aureus [37]) was 1 µg/mL. For the same compound, the Activity (Staphylococcus aureus [38]) was “Active”, the MIC (Klebsiella pneumoniae [39]) was 32 µg/mL and the MIC (Escherichia coli [40]) was 16 µg/mL.
